Assay results: ChEMBL document CHEMBL1124154, “Polycyclic aryl- and heteroarylpiperazinyl imides as 5-HT1A receptor ligands and potential anxiolytic agents: synthesis and structure-activity relationship studies” (J Med Chem, 1988)

Legend:
Rattus norvegicus = organism: Rattus norvegicus; assay: Concentration required to produce 50% block in avoidance responding in conditioned avoidance response test in rat; format: functional
How it was run: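 Trained rats in shelf-jump and/or discrete-trial conditioned avoidance paradigms. Drug given ip or po to at least five rats per dose, with a control session before each drug run. Trials without avoidance (avoidance block) were counted per dose as a percentage of total trials, with control set at 100%. AB50 was taken from a least-squares dose-effect regression line.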

[1] = biological target: T1, 5-hydroxytryptamine receptor 1A (Rattus norvegicus, UniProt P19327); assay: In vitro inhibition of [3H]-8-hydroxy-2-(di-n-propylamino)tetralin binding to 5-hydroxytryptamine 1A receptor from rat hippocampal tissue.
T1 sequence (P19327 whole entry): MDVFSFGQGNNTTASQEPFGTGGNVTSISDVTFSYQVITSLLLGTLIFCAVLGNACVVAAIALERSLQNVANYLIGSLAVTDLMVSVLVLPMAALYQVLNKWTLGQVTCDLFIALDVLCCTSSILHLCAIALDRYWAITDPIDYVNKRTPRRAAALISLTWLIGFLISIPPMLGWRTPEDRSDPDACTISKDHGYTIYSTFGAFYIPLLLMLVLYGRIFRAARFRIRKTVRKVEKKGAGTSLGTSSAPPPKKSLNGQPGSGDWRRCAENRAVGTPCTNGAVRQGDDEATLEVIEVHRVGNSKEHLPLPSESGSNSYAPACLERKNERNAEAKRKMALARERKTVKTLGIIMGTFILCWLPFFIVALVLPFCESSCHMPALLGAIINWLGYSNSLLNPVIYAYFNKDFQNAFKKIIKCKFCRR

[2] = biological target: D(2) dopamine receptor (Rattus norvegicus) (UniProt P61169); assay: In vitro inhibition of [3H]spiperone binding to dopamine receptor D2 from rat brain limbic tissue at 1 uM; format: tissue-based; conditions: Limbic system
Chain of D(2) dopamine receptor (Rattus norvegicus) (P61169 whole entry): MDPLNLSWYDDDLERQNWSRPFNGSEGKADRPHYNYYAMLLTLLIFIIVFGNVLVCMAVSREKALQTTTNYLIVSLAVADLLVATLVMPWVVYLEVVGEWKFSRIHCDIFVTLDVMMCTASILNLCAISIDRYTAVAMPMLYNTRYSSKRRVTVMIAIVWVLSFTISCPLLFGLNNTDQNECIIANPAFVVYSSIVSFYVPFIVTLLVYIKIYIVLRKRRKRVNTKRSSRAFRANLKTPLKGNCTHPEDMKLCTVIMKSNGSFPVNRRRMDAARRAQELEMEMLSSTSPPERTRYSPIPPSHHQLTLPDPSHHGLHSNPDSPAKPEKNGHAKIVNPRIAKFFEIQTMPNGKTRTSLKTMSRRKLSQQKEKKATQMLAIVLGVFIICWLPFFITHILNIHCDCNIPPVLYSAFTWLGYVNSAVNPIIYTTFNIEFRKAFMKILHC

[3] = biological target: T2, 5-hydroxytryptamine receptor 1A (Rattus norvegicus) (UniProt P19327); assay: In vitro inhibition of [3H]-8-hydroxy-2-(di-n-propylamino)tetralin binding to 5-hydroxytryptamine 1A receptor from rat hippocampal tissue at 1 uM; conditions: Hippocampus
T2 sequence (whole entry): T1 sequence (P19327 whole entry)

D(2) dopamine receptor = D(2) dopamine receptor (Rattus norvegicus, UniProt P61169); assay: In vitro inhibition of [3H]spiperone binding to Dopamine receptor D2 from rat brain limbic tissue; format: tissue-based, Limbic system
Chain of D(2) dopamine receptor (P61169 whole entry): as above
How it was run: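 Limbic tissue (nucleus accumbens, septum, olfactory tubercle) from Sprague-Dawley rats, washed membranes at 0.2-0.3 mg protein. Incubated with 0.3 nM [3H]spiroperidol and a range of drug concentrations, 10 min at 37 °C, in Tris buffer pH 7.1 with NaCl, KCl, CaCl2, ascorbate and pargyline. Filtered through GF/B and counted by scintillation. Nonspecific binding defined with 1 μM (+)-butaclamol.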

[4] = Partition coefficient (logP); format: physicochemical; conditions: octanol/water
[5] = Ratio of ED50 stereotyped behavior in mice; format: functional

Compound | AB50 (Rattus norvegicus) [mg/kg] | Ki [1] [nM] | inhibition [2] [%] | inhibition [3] [%] | Ki (D(2) dopamine receptor) [nM] | logP [4] | Ratio [5]
Cl.O=C1C2C3CCCC(CC3)C2C(=O)N1CCCCN1CCN(c2ncccn2)CC1 (stereo unspecified) | 40 | 5 | 74 | – | – | – | –
COc1ccccc1N1CCN(CCCCN2C(=O)C3C4C=CC(C5C=CC54)C3C2=O)CC1.Cl (stereo unspecified) | 19 | 1.3 | 100 | 100 | – | – | –
O=C1C2C3C=CC(C4CC34)C2C(=O)N1CCCCC1CCN(c2cncc(Cl)n2)CC1 (stereo unspecified) | 40 | – | 21 | 8 | – | – | –
O=C1C2C3C=CC(C4CCC34)C2C(=O)N1CCCCN1CCN(c2ccc(Cl)nn2)CC1 (stereo unspecified) | >40 | – | – | – | 1920 | – | –
Cl.O=C1C2C3C=CC(C4C=CC43)C2C(=O)N1CCCCN1CCN(c2cnccn2)CC1 (stereo unspecified) | 40 | – | 13 | 46 | – | – | –
Cl.O=C1C2C3CS(=O)(=O)CC3C2C(=O)N1CCCCN1CCN(c2ncccn2)CC1 (stereo unspecified) | >40 | – | 0 | 44 | – | – | –
Cl.O=C1N(CCCCN2CCN(c3ncccn3)CC2)C(=O)C23C4CCC(C4)C12C1CCC3C1 (stereo unspecified) | 40 | – | 63 | – | – | – | –
O=C1C2C3C=CC(C3)C2C(=O)N1CCCCN1CCN(c2nccnc2Cl)CC1 (stereo unspecified) | 40 | 37 | 48 | – | – | – | –
O=C1C2C3CCCC(CC3)C2C(=O)N1CCCCN1CCN(c2cncc(Cl)n2)CC1 (stereo unspecified) | >40 | 162 | 49 | – | – | – | –
Cl.O=C1C2C3CCC(C4CC43)C2C(=O)N1CCCCN1CCN(c2ncccn2)CC1 (stereo unspecified) | 34 | – | – | – | – | 1.83 | –
CC(C)=C1C2C=CC1C1C(=O)N(CCCCN3CCN(c4cncc(Cl)n4)CC3)C(=O)C21 (stereo unspecified) | 40 | – | – | – | 968 | – | –
Cl.O=C1C2C3CCC(C4CC43)C2C(=O)N1CCCCN1CCN(c2cccc(C(F)(F)F)c2)CC1 (stereo unspecified) | >40 | 20 | 92 | – | – | – | –
O=C1C2C3C=CC(C4C=CC43)C2C(=O)N1CCCCN1CCN(c2cncc(Cl)n2)CC1 (stereo unspecified) | 40 | – | 50 | – | – | – | –
Cl.O=C1C2C3C=CC(C4CC34)C2C(=O)N1CCCCN1CCN(c2ncccn2)CC1 (stereo unspecified) | 40 | 38 | – | – | 488 | 1.73 | –
O=C1C2C3C=CC(C3)C2C(=O)N1CCCCN1CCN(c2cncc(Cl)n2)CC1 (stereo unspecified) | 40 | – | 1 | 74 | – | – | –
O=C1C2C3C=CC(C3)C2C(=O)N1CCCCN1CCN(c2ncccn2)CC1 (stereo unspecified) | 5 | 42 | – | – | 248 | 1.36 | –
O=C1C2C3C=CC(C4C=CC43)C2C(=O)N1CCCCN1CCN(c2cccc(Cl)c2)CC1 (stereo unspecified) | >40 | 41 | 3 | – | – | – | –
Cl.O=C1C2C3C=CC(CCC3)C2C(=O)N1CCCCN1CCN(c2ncccn2)CC1 (stereo unspecified) | 40 | – | 53 | – | – | 1.94 | –
Cl.O=C1C2C3C=CC(C4C=CC43)C2C(=O)N1CCCCN1CCN(c2cccc(C(F)(F)F)c2)CC1 (stereo unspecified) | 40 | 25 | 96 | – | – | – | –
Cl.O=C1C2C3C=CC(CCC3)C2C(=O)N1CCCCc1ccncc1 (stereo unspecified) | 40 | – | 6 | 0 | – | – | –
O=C1C2C3C=CC(C4CCC34)C2C(=O)N1CCCCN1CCN(c2cccc(Cl)c2)CC1 (stereo unspecified) | 40 | 19 | 87 | – | – | – | –
Cl.O=C1C2C3C=CC(C4CC34)C2C(=O)N1CCCCc1ccncc1 (stereo unspecified) | >40 | – | 0 | 0 | – | – | –
O=C1C2C3CCC(C4CC43)C2C(=O)N1CCCCN1CCN(c2cncc(Cl)n2)CC1 (stereo unspecified) | 40 | – | 49 | 72 | – | – | –
Cl.O=C1N(CCCCN2CCN(c3ncccn3)CC2)C(=O)C23C4C=CC(C4)C12C1C=CC3C1 (stereo unspecified) | 40 | – | 53 | – | – | – | –
Cl.O=C1C2C3CCC(C4CCC43)C2C(=O)N1CCCCN1CCN(c2ncccn2)CC1 (stereo unspecified) | 40 | 1 | – | – | 53 | 2.09 | –

Compound | AB50 (Rattus norvegicus) [mg/kg] | Ki [1] [nM] | inhibition [2] [%] | inhibition [3] [%] | Ki (D(2) dopamine receptor) [nM] | logP [4] | Ratio [5]
O=C1C2C3C=CC(CCC3)C2C(=O)N1CCCCN1CCN(c2cncc(Cl)n2)CC1 (stereo unspecified) | 68 | – | 43 | – | – | – | –
O=C1C2C3C=CC(C4CC34)C2C(=O)N1CCCCN1CCN(c2ccc(Cl)nn2)CC1 (stereo unspecified) | 40 | – | – | – | 2330 | – | –
Cl.Cn1nnnc1N1CCN(CCCCN2C(=O)C3C4C=CC(C5CCC45)C3C2=O)CC1 (stereo unspecified) | 40 | – | 39 | 47 | – | – | –
O=C1N(CCCCN2CCN(c3cncc(Cl)n3)CC2)C(=O)C23C4CCC(C4)C12C1CCC3C1 (stereo unspecified) | 40 | – | – | 23 | – | – | –
Cl.O=C1C2C3C=CC(C4CC34)C2C(=O)N1CCCCN1CCN(c2ccc(C(F)(F)F)cn2)CC1 (stereo unspecified) | 40 | – | 40 | 55 | – | – | –
O=C1C2C3C=CC(C3)C2C(=O)N1CCCCN1CCN(c2ccc(Cl)nn2)CC1 (stereo unspecified) | 40 | – | 19 | – | – | – | –
O=C1[C@@H]2[C@H]3CC[C@H](C3)[C@@H]2C(=O)N1CCCCN1CCN(c2ncccn2)CC1 [TANDOSPIRONE] | 28 | 9 | – | – | – | – | –
O=C1C2C3C=CC(C4CCC34)C2C(=O)N1CCCCN1CCN(c2cncc(Cl)n2)CC1 (stereo unspecified) | 40 | 190 | – | – | – | – | –
O=C1C2C3CCC(C4CCC43)C2C(=O)N1CCCCN1CCN(c2cncc(Cl)n2)CC1 (stereo unspecified) | >40 | 51 | – | – | – | – | –
Cl.O=C1N(CCCCN2CCN(c3cnccn3)CC2)C(=O)C23C4C=CC(C4)C12C1C=CC3C1 (stereo unspecified) | 40 | 129 | 14 | – | – | – | –
Cl.O=C1C2C3C=CC(C4C=CC43)C2C(=O)N1CCCCN1CCN(c2ncccn2)CC1 (stereo unspecified) | 13 | – | 59 | – | – | 1.79 | 7.6
O=C1N(CCCCN2CCN(c3cncc(Cl)n3)CC2)C(=O)C23C4C=CC(C4)C12C1C=CC3C1 (stereo unspecified) | >40 | – | – | 98 | – | – | –
O=C1C2C3C=CC(CCCC3)C2C(=O)N1CCCCN1CCN(c2cncc(Cl)n2)CC1 (stereo unspecified) | 25 | – | – | – | – | – | –
Cl.O=C1C2C3C=CC(C4C=CC43)C2C(=O)N1CCCCN1CCN(c2ccc(C(F)(F)F)cn2)CC1 (stereo unspecified) | >40 | – | 31 | 40 | – | – | –
Cl.O=C1C2C3CCCC(CC3)C2C(=O)N1CCCCN1CCN(c2cccc(C(F)(F)F)c2)CC1 (stereo unspecified) | >40 | 17 | 97 | – | – | – | –
Cl.O=C1C2C3C=CC(C4CC34)C2C(=O)N1CCCCN1CCN(c2cccc(C(F)(F)F)c2)CC1 (stereo unspecified) | 44 | 26 | 91 | – | – | – | –
O=C1C2C3CS(=O)(=O)CC3C2C(=O)N1CCCCN1CCN(c2cncc(Cl)n2)CC1 (stereo unspecified) | 40 | – | 0 | 35 | – | – | –
O=C1C2C3CCC(C4CC43)C2C(=O)N1CCCCN1CCN(c2nccnc2Cl)CC1 (stereo unspecified) | 61 | 26 | 75 | – | – | – | –
Cl.O=C1C2C3C=CC(C4CCC34)C2C(=O)N1CCCCN1CCN(c2cccc(C(F)(F)F)c2)CC1 (stereo unspecified) | 40 | 57 | 99 | – | – | – | –
O=C1C2C3C=CC(C4CC34)C2C(=O)N1CCCCN1CCN(c2cncc(Cl)n2)CC1 (stereo unspecified) | 40 | – | – | – | – | – | –
Cl.O=C1C2C3CCCC(CC3)C2C(=O)N1CCCCN1CCN(c2ccc(C(F)(F)F)cn2)CC1 (stereo unspecified) | >40 | – | 33 | 71 | – | – | –
O=C1C2C3CS(=O)(=O)CC3C2C(=O)N1CCCCN1CCN(c2nccnc2Cl)CC1 (stereo unspecified) | 40 | – | 0 | 28 | – | – | –
Cl.O=C1C2C3C=CC(C4CCC34)C2C(=O)N1CCCCN1CCN(c2ncccn2)CC1 (stereo unspecified) | 47 | 1.3 | – | – | – | 2.02 | –
O=C1C2CCCCC2C(=O)N1CCCCN1CCN(c2ncccn2)CC1 (stereo unspecified) | 6 | – | – | – | 374 | – | –
O=C1C2C3C=CC(C4CC34)C2C(=O)N1CCCCN1CCN(c2cccc(Cl)c2)CC1 (stereo unspecified) | 40 | 14 | 100 | – | – | – | –
